Drawing on ChEMBL document CHEMBL1124624, “Synthesis and biological evaluation of 4,6-diethyl-1,3,4,5-tetrahydropyrano[4,3-b]indole-4-acetic acid, an isomer of etodolac” (J Med Chem, 1989), this text covers IC50 and ED50 for 7 molecules.

Experiment [1] is described as follows: In vitro inhibition of prostaglandin E2 production in cultured chondrocytes. The experiment is classed as functional, cell-based. The essentials: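 Cultured chondrocytes were exposed to compound at neutral pH over a short incubation period. Prostaglandin E2 production was measured, and inhibitory potency is given as an IC50.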
In another experiment the test system is Rattus norvegicus. The experiment in a line: Antiinflammatory activity of the perorally administered compound assessed in adjuvant arthritis assay in rat. The format is functional. The settings on record: po. The essentials:
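Rats given test compound by mouth in the curative (established-disease) adjuvant arthritis/edema model. Inhibition of paw edema was scored, and potency is given as an ED50 in mg/kg.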

On to `CCC1(CC(=O)O)SCCc2c1[nH]c1ccccc21` (configuration not stated), for which, in experiment [1], the concentration for half-maximal inhibition (IC50) – broadly, the point on the concentration scale where inhibition reaches its midpoint – was 0.3 µM. In the experiment with Rattus norvegicus, the median effective dose (ED50) (in general, the midpoint of the dose-response relation) is > 25 mg/kg.
In the case of `CCc1cccc2c3c([nH]c12)C(CC)(CC(=O)O)CCCC3` (configuration not stated), in the experiment with Rattus norvegicus, the median effective dose (ED50) is > 50 mg/kg.
Turning to `CCC1(CC(=O)O)OCCc2c1[nH]c1ccccc21` (configuration not stated), the half-maximal inhibitory concentration (IC50) in experiment [1] was 0.1 µM. Moreover, in the experiment on Rattus norvegicus, the ED50 was 6.8 mg/kg.
The corresponding values for `CCc1cccc2c3c([nH]c12)C(CC)(CC(=O)O)CCC3` (configuration not stated) are 0.02 µM and 1.9 mg/kg.
`CCc1cccc2c3c([nH]c12)C(CC)(CC(=O)O)COC3` (configuration not stated) gave an IC50 in experiment [1] of 0.05 µM. Besides, the median effective dose (ED50) in the experiment with Rattus norvegicus is 3 mg/kg.
With `CCc1cccc2c3c([nH]c12)C(CC)(CC(=O)O)CC3` (configuration not stated), in the experiment on Rattus norvegicus, the ED50 stood at 6.2 mg/kg.
`CCc1cccc2c3c([nH]c12)C(CC)(CC(=O)O)OCC3` (configuration not stated) [ETODOLAC] returned an IC50 in experiment [1] of 0.023 µM. Besides, in the experiment on Rattus norvegicus, the median effective dose (ED50) stood at 0.7 mg/kg.
